Laboratory results from ChEMBL document CHEMBL4765363, “Design, synthesis and biological evaluation of 4-aniline quinazoline derivatives conjugated with hydrogen sulfide (HS) donors as potent EGFR inhibitors against L858R resistance mutation” (Eur J Med Chem, 2020).

Legend:
[1] = biological target: Epidermal growth factor receptor (Homo sapiens) (UniProt P00533); test: Inhibition of wild type EGFR in human A549 cells assessed as cell growth inhibition measured after 72 hrs by Celltiter-Glo luminescent cell viability assay; format: cell-based
Method in brief: (§1)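 Cells seeded at 2500-3000 per well and exposed to test agents across a concentration series for 72 h. Viability read by CellTiter-Glo luminescence, normalized to DMSO controls. Mean of three independent measurements (standard error <20%); GI50 obtained by curve fitting. Single-concentration readout is proliferation rate at 10 µM.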

[2] = Induction of H2S generation in pH 7.4 PBS:acetone buffer at 10 to 200 uM measured after 3 hrs by NIR-HS probe based fluorescence spectrophotometric method; format: functional; details: dose 10-200 µM
Method in brief: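 NIR-HS probe (10 µM) incubated with compound (0, 5, 10, 50, 100, 200 µM) in PBS:acetone 2:3 (pH 7.4) at 37 °C for 3 h. Fluorescence read at ex 670 / em 723 nm.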

[3] = Induction of H2S generation in pH 7.4 PBS:acetone buffer at 20 uM measured after 2 hrs by NIR-HS probe based fluorescence spectrophotometric method; format: functional
Method in brief: (§2)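 Compound at 20 µM incubated with NIR-HS (10 µM) in PBS:acetone 2:3 at 37 °C, sampled from 0 to 180 min (0, 5, 30, 60, 90, 120, 150, 180 min). Emission read at 723 nm (ex 670 nm). H2S quantified against a Na2S calibration curve (0-8 µM, same probe and conditions, 3 h, F/F0 at 723 nm).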

[4] = biological target: Epidermal growth factor receptor (Mus musculus) (UniProt Q01279); details: BaF3, time 72.0 hrs
[5] = biological target: Epidermal growth factor receptor (Homo sapiens) (UniProt P00533); details: BaF3, time 72.0 hrs
[6] = test system: Epidermal growth factor receptor (Homo sapiens), P00533 [L858R]; details: BaF3, time 72.0 hrs
[7] = test system: Epidermal growth factor receptor (Homo sapiens), P00533 [L858R,T790M]; details: BaF3, time 72.0 hrs
[8] = test system: Epidermal growth factor receptor (Homo sapiens), P00533 [L858R]; details: NCI-H3255, time 72.0 hrs
[9] = test system: Epidermal growth factor receptor (Homo sapiens), P00533 [C797S]; test: Inhibition of TEL-fused EGFR C797S mutant (unknown origin) transfected in mouse BaF3 cells assessed as reduction in cell proliferation incubated for 72 hrs by Celltiter-Glo luminescent cell viability assay; format: cell-based; method in brief: as §1
[10] = test system: Epidermal growth factor receptor (Homo sapiens), P00533 [L858R]; test: Inhibition of EGFR L858R mutant in human NCI-H3255 cells assessed as cell growth inhibition measured after 72 hrs in presence of ZnCl2 by Celltiter-Glo luminescent cell viability assay; format: cell-based
[11] = test system: HUVEC; test: Cytotoxicity against HUVEC assessed as reduction in cell viability measured after 72 hrs by Celltiter-Glo luminescent cell viability assay; format: cell-based; details: Homo sapiens
Method in brief: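 Cells seeded at 2500-3000 per well, exposed to a range of compound concentrations for 72 h. Viability read by CellTiter-Glo luminescence. Data normalised to DMSO controls, given as the mean of three independent measurements, with IC50 obtained by curve fitting.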

[12] = test system: Epidermal growth factor receptor (Homo sapiens), P00533 [L858R]; test: Inhibition of EGFR L858R mutant phosphorylation at Y1068 residue in human NCI-H3255 cells measured after 4 hrs by Western blot analysis; format: cell-based
Method in brief: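 H3255 cells treated with a range of concentrations for 4 h, then lysed in cold RIPA containing 1% PMSF. Lysate protein quantified by BCA, separated by SDS-PAGE and transferred to PVDF. Blocked in 5% milk, probed with anti-phospho-EGFR (Y1068) and developed by ECL.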

[13] = test system: NCI-H3255; test: Cell cycle arrest in human NCI-H3255 cells assessed as accumulation at G0/G1 phase at 1 uM measured after 72 hrs by propidium iodide staining based flow cytometry (reference value: 53.55%); format: functional
Method in brief: (§3)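 H3255 cells in 10% FBS/RPMI given DMSO or compound at 1, 5 or 10 µM for 72 h, then washed in cold PBS, fixed in 70% cold ethanol and held overnight at -20 °C. Stained with PI/RNase buffer for 15 min at room temperature, then analysed by flow cytometry with ModFit phase modelling.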

[14] = test system: NCI-H3255; test: Cell cycle arrest in human NCI-H3255 cells assessed as accumulation at S phase at 1 uM measured after 72 hrs by propidium iodide staining based flow cytometry (reference value: 36.26%); format: functional; method in brief: as §3
[15] = test system: NCI-H3255; test: Cell cycle arrest in human NCI-H3255 cells assessed as accumulation at G2/M phase at 1 uM measured after 72 hrs by propidium iodide staining based flow cytometry (reference value: 10.18%); format: functional; method in brief: as §3
[16] = test system: NCI-H3255; test: Cell cycle arrest in human NCI-H3255 cells assessed as accumulation at G0/G1 phase at 5 uM measured after 72 hrs by propidium iodide staining based flow cytometry (reference value: 53.55%); format: functional; method in brief: as §3
[17] = test system: NCI-H3255; test: Cell cycle arrest in human NCI-H3255 cells assessed as accumulation at S phase at 5 uM measured after 72 hrs by propidium iodide staining based flow cytometry (reference value: 36.26%); format: functional; method in brief: as §3
[18] = test system: NCI-H3255; test: Cell cycle arrest in human NCI-H3255 cells assessed as accumulation at G2/M phase at 5 uM measured after 72 hrs by propidium iodide staining based flow cytometry (reference value: 10.18%); format: functional; method in brief: as §3
[19] = test system: NCI-H3255; test: Cell cycle arrest in human NCI-H3255 cells assessed as accumulation at G0/G1 phase at 10 uM measured after 72 hrs by propidium iodide staining based flow cytometry (reference value: 53.55%); format: functional; method in brief: as §3
[20] = test system: NCI-H3255; test: Cell cycle arrest in human NCI-H3255 cells assessed as accumulation at S phase at 10 uM measured after 72 hrs by propidium iodide staining based flow cytometry (reference value: 36.26%); format: functional; method in brief: as §3
[21] = test system: NCI-H3255; test: Cell cycle arrest in human NCI-H3255 cells assessed as accumulation at G2/M phase at 10 uM measured after 72 hrs by propidium iodide staining based flow cytometry (reference value: 10.18%); format: functional; method in brief: as §3
[22] = Induction of H2S generation in pH 7.4 PBS:acetone buffer at 20 uM measured within 1 hr by NIR-HS probe based fluorescence spectrophotometric method; format: functional; method in brief: as §2
[23] = test system: NCI-H3255; test: Antiproliferative activity against human NCI-H3255 cells assessed as cell growth inhibition at 10 uM measured after 72 hrs by Celltiter-Glo luminescent cell viability assay relative to control; details: NCI-H3255, 72 h

Sequence of Epidermal growth factor receptor (Homo sapiens), P00533 [L858R,T790M] (P00533 whole entry T790M/L858R, looked up): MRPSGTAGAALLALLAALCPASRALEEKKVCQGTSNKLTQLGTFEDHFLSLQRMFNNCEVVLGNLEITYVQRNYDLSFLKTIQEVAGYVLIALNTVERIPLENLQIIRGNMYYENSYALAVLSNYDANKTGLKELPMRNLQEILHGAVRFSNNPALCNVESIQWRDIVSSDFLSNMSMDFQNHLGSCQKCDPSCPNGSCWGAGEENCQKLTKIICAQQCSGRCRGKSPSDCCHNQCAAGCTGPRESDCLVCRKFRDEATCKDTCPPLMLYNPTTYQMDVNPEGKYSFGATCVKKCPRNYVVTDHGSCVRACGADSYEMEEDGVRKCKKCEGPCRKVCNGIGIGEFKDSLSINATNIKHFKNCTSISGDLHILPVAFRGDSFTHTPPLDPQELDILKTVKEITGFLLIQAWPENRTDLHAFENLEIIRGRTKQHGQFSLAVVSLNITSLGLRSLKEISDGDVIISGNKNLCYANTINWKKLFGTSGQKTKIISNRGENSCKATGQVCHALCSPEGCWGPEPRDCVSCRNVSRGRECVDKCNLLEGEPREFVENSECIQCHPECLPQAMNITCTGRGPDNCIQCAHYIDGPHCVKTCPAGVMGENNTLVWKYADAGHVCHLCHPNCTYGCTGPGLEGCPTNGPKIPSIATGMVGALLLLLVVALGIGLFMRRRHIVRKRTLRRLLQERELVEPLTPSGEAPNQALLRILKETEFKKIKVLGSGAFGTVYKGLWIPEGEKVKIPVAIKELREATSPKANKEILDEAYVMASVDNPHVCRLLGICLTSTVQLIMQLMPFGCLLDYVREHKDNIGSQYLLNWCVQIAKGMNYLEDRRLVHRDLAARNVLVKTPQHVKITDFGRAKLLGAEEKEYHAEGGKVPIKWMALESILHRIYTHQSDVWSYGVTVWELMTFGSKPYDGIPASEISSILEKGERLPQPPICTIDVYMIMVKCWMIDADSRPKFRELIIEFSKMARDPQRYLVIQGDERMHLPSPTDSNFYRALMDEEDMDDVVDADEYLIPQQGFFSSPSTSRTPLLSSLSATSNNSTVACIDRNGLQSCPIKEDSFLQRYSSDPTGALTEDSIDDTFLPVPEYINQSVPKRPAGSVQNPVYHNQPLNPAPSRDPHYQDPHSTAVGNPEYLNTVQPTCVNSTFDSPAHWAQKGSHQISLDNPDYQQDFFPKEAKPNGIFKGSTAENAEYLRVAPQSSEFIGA
Sequence of Epidermal growth factor receptor (Homo sapiens), P00533 [L858R] (P00533 whole entry L858R, the tested form may be a part): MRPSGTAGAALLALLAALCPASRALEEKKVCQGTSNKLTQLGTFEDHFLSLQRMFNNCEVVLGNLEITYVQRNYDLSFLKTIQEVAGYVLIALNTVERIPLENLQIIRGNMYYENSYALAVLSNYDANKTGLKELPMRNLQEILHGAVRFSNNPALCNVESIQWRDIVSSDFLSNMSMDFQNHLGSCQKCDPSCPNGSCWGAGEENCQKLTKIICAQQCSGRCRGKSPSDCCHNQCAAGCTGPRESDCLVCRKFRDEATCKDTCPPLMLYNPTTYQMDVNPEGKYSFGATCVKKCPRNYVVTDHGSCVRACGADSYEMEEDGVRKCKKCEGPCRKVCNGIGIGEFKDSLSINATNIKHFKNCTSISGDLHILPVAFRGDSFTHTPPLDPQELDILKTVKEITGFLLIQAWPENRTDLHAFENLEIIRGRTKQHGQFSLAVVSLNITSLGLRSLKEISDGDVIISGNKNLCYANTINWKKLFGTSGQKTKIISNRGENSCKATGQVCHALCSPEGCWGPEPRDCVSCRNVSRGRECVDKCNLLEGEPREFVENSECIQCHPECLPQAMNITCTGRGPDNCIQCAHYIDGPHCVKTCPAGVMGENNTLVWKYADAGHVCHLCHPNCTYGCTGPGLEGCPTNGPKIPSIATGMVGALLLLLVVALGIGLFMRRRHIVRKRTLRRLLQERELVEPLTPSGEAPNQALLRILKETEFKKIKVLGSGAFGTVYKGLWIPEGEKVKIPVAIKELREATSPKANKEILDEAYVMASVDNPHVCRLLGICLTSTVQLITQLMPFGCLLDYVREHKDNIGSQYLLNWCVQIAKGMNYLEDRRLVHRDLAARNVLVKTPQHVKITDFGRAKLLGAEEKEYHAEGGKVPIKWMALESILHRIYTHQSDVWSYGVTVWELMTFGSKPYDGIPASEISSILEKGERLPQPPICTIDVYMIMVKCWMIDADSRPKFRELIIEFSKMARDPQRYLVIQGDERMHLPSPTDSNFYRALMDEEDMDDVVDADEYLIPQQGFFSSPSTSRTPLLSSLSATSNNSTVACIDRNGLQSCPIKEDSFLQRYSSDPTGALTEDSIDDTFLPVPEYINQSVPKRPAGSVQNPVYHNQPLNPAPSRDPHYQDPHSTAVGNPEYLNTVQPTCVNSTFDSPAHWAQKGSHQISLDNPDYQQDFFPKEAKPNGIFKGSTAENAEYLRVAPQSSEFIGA
Sequence of Epidermal growth factor receptor (Mus musculus) (Q01279 whole entry): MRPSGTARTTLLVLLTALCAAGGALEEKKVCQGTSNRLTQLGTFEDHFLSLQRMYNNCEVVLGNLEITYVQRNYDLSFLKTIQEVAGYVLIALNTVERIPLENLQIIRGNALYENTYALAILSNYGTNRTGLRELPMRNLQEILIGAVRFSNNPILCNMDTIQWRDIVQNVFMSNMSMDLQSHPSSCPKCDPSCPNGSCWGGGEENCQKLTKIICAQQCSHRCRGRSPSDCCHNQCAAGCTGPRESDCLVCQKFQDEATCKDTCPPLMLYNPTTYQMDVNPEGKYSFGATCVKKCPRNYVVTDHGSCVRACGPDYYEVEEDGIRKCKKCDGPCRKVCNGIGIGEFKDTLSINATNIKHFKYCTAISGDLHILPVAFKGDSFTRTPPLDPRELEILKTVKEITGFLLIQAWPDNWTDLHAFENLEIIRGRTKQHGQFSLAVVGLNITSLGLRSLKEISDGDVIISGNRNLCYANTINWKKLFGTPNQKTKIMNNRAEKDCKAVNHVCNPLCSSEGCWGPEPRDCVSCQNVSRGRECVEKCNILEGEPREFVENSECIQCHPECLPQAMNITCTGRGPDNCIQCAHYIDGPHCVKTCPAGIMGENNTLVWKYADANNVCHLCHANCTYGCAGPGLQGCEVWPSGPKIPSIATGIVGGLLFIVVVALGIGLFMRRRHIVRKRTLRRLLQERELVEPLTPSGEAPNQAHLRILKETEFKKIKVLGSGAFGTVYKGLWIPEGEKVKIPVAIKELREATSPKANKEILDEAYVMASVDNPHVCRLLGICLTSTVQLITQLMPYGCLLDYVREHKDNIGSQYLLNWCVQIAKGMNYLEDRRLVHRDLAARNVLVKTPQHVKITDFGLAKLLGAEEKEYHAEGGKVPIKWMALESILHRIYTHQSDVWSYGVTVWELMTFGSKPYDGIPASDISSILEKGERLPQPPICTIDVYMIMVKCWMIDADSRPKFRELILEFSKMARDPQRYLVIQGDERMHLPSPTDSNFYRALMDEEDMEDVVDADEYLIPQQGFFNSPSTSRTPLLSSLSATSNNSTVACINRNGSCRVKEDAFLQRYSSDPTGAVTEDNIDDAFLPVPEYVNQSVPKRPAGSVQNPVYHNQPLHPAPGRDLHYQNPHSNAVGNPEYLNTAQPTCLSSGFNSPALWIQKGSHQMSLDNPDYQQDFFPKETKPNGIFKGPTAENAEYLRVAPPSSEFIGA
Sequence of Epidermal growth factor receptor (Homo sapiens) (P00533 whole entry): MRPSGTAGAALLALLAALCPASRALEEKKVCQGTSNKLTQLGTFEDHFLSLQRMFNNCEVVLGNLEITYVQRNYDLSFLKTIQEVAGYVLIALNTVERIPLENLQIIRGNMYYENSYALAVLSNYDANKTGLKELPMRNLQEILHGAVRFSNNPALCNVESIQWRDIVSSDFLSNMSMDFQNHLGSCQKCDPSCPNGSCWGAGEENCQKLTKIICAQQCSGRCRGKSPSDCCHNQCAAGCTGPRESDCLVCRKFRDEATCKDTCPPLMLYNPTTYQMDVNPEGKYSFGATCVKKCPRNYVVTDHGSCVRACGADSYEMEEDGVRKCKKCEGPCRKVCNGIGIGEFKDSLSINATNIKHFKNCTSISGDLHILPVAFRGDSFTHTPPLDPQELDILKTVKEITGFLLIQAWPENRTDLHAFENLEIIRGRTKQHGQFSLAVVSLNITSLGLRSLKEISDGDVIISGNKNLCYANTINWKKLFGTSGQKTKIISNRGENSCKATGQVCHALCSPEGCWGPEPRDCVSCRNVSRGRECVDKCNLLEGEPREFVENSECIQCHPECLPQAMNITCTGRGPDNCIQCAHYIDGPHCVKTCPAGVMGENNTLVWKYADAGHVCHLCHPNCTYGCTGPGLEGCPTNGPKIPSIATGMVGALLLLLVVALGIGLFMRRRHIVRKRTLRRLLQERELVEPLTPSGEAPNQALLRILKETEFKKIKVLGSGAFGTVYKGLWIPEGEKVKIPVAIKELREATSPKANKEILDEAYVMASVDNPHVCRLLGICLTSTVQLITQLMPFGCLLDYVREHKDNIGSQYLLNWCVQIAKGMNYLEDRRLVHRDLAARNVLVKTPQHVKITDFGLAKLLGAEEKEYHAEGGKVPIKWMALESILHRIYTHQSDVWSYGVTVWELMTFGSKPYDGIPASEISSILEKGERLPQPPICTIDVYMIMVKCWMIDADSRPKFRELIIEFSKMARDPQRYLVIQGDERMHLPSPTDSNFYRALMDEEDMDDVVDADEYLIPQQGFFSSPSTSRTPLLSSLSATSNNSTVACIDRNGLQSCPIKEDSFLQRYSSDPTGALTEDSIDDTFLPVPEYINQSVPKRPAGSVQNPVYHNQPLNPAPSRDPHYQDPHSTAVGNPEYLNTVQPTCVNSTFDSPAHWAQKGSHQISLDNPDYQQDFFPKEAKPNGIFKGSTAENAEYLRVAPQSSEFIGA

| Structure (SMILES) | GI50 [1] [µM] | GI50 [4] [µM] | GI50 [5] [µM] | GI50 [6] [µM] | GI50 [7] [µM] | GI50 [8] [µM] | other results |
| --- | --- | --- | --- | --- | --- | --- | --- |
| COc1ccc(Nc2ncnc3cc(OCCCOc4ccc(-c5cssc5=S)cc4)c(OC)cc23)cc1OC | > 10 | 2.65 | 3.39 | 0.83 | 6.35 | 8.58 | Drug metabolism [2]: Metabolite detected; Drug metabolism [3]: Metabolite detected |
| O=C(COc1ccc(-c2cssc2=O)cc1)Nc1ccc2ncnc(Nc3cccc(Br)c3)c2c1 | > 10 |  |  |  |  |  |  |
| C=CCSSCCC(=O)OCCCOc1cc2ncnc(Nc3cccc(Br)c3)c2cc1OC | > 10 | > 10 | > 10 | 0.008 | 6.03 | 0.787 | GI50 [9]: 0.0069 µM; GI50 [10]: 0.303 µM; IC50 [11]: > 10 µM; inhibition [12]: Dose-dependent effect; Activity [13]: 60.32%; Activity [14]: 34.49%; Activity [15]: 5.19%; Activity [16]: 84.88%; Activity [17]: 10.23%; Activity [18]: 4.89%; Activity [19]: 88.61%; Activity [20]: 8.73%; Activity [21]: 2.66%; Drug metabolism [2]: Metabolite detected; Drug metabolism [22]: Metabolite detected |
| C=CC(=O)Nc1cc(Nc2nccc(-c3cn(C)c4ccccc34)n2)c(OC)cc1N(C)CCN(C)C [OSIMERTINIB] |  |  |  |  |  |  | IC50 [11]: 7.28 µM |
| [Cl-].[Cl-].[Zn+2] [ZINC CHLORIDE] |  |  |  |  |  |  | Cell proliferation rate % at 10 µM [23]: 54% |
| O=C(COc1ccc(-c2cssc2=O)cc1)Nc1ccc2ncnc(Nc3cccc(C(F)(F)F)c3)c2c1 | > 10 |  |  |  |  |  |  |
| C=CCCSSCC(=O)Nc1ccc2ncnc(Nc3cccc(C(F)(F)F)c3)c2c1 | > 10 |  |  |  |  |  |  |
| COc1cc2c(Nc3cccc(Br)c3)ncnc2cc1OCCCOc1ccc(-c2cssc2=S)cc1 | > 10 | 9.23 | 3.06 | 0.12 | > 10 | 2.4 |  |
| C=CCCSSCC(=O)Nc1ccc2ncnc(Nc3ccc(F)c(Cl)c3)c2c1 | > 10 | > 10 | > 10 | 0.012 | > 10 | 0.349 |  |
| COc1cc2c(Nc3ccc(F)c(Cl)c3)ncnc2cc1OCCCOc1ccc(-c2cssc2=S)cc1 | > 10 | > 10 | > 10 | 0.27 | > 10 | > 10 |  |
| C=CCSSCCC(=O)OCCCOc1cc2ncnc(Nc3ccc(Br)cc3)c2cc1OC | > 10 | 3.91 | 2.34 | 0.058 | > 10 | 1.35 |  |
| COc1cc2c(Nc3cccc(C(F)(F)F)c3)ncnc2cc1OCCCOc1ccc(-c2cssc2=S)cc1 | > 10 | 3.79 | 1.98 | 0.38 | 1.65 | 7.47 |  |
| COc1cc2c(Nc3ccc([N+](=O)[O-])cc3)ncnc2cc1OCCCOc1ccc(-c2cssc2=S)cc1 | > 10 | 3.79 | 4.08 | 0.6 | > 10 | 1.87 |  |
| O=C(COc1ccc(-c2cssc2=O)cc1)Nc1ccc2ncnc(Nc3ccc(F)c(Cl)c3)c2c1 | > 10 | 4.27 | 2.49 | 0.29 | 3.16 | 4.36 | Drug metabolism [2]: Metabolite detected; Drug metabolism [3]: Metabolite detected |
| COc1cc2c(Nc3ccc(Br)cc3)ncnc2cc1OCCCOc1ccc(-c2cssc2=S)cc1 | > 10 | 9.23 | 9.56 | 0.25 | > 10 | 1.41 |  |
| C=CCCSSCC(=O)Nc1ccc2ncnc(Nc3cccc(Br)c3)c2c1 | > 10 | > 10 | > 10 | 0.011 | > 10 | 0.519 |  |
